Published values collected from several papers.
Protocols differ between the studies behind these lines.
ACHE: Acetylcholinesterase (ACHE, Homo sapiens, UniProt P22303)
Sialidase-2: Sialidase-2 (Homo sapiens, UniProt Q9Y3R4)
DPP4: Dipeptidyl peptidase 4 (DPP4, Homo sapiens, UniProt P27487)
FABP4: Fatty acid-binding protein, adipocyte (FABP4, Homo sapiens, UniProt P15090)

SMILES | target | test | conditions | IC50
CC[C@@H](C)[C@H](NC(=O)COc1c(NC(C)=O)cc(-c2nc3ccccc3s2)cc1OC)C(=O)OC | ACHE | enzyme activity, inhibitor, Ellman |  | > 256 µM
O=c1cc(CSc2ccc(N=Cc3ccccc3C(F)(F)F)cc2)occ1O | ACHE | enzyme activity, inhibitor, Ellman |  | 8.05 µM
CC(C)(C)CC(=O)N[C@H]1[C@H]([C@H](O)[C@H](O)CO)OC(C(=O)O)=C[C@@H]1O | Sialidase-2 | enzyme activity, inhibitor |  | 80 µM
CCc1ccc(C=Nc2ccc(SCc3cc(=O)c(O)co3)cc2)cc1 | ACHE | enzyme activity, inhibitor, Ellman |  | 8.46 µM
CCCCCC(=O)N[C@H]1[C@H]([C@H](O)[C@H](O)CO)OC(C(=O)O)=C[C@@H]1O | Sialidase-2 | enzyme activity, inhibitor |  | 8 µM
COc1c2c(cc3c1-c1c(cc4c(c1OC)OCO4)C[C@H](C)[C@H](C)C3)OCO2 | DPP4 | enzyme activity, inhibitor, fluorescence |  | > 100 µM
CCN[C@H]1[C@H]([C@H](O)[C@H](O)CO)OC(C(=O)O)=C[C@@H]1O | Sialidase-2 | enzyme activity, inhibitor |  | > 500 µM
CC(=O)c1c(C)c2cnc(Nc3ccc(C4CCN(CCS(C)(=O)=O)CC4)cn3)nc2n(C2CCCC2)c1=O | Cyclin-dependent kinase 9 (CDK9, Homo sapiens, UniProt P50750) | enzyme activity, inhibitor, mobility shift |  | > 0.75 µM
CC(C)CNC(=O)N[C@H]1[C@H]([C@H](O)[C@H](O)CO)OC(C(=O)O)=C[C@@H]1O | Sialidase-2 | enzyme activity, inhibitor |  | 30 µM
CC(C)(C)c1ccc(C=Nc2ccc(SCc3cc(=O)c(O)co3)cc2)cc1 | ACHE | enzyme activity, inhibitor, Ellman |  | 17.4 µM
COc1cc(-c2nc3ccccc3s2)cc(NC(C)=O)c1OCC(=O)N[C@H](Cc1ccccc1)C(=O)O | ACHE | enzyme activity, inhibitor, Ellman |  | > 246 µM
CCCCNC(=O)N[C@H]1[C@H]([C@H](O)[C@H](O)CO)OC(C(=O)O)=C[C@@H]1O | Sialidase-2 | enzyme activity, inhibitor |  | 380 µM
CCOC(=O)c1ccc(OC(=O)CCCCCN=C(N)N)cc1 | Kallikrein-13 (Homo sapiens, UniProt Q9UKR3) | enzyme activity, inhibitor |  | 12.2 µM
C1CO1.C=O.CC(C)(C)CC(C)(C)c1ccc(O)cc1 | Mitogen-activated protein kinase 3 (MAPK3, Homo sapiens, UniProt P27361) | enzyme activity, inhibitor, ADP detection |  | 91.9 µM
COc1cccc(C=Nc2ccc(SCc3cc(=O)c(O)co3)cc2)c1 | ACHE | enzyme activity, inhibitor, Ellman |  | 19.9 µM
O=C(O)C(F)(F)C(F)(F)C(F)(F)C(F)(F)C(F)(F)C(F)(F)C(F)(F)C(F)(F)C(F)(F)F | FABP4 | ligand displacement, fluorescence | pH 7.5 | 3.54 µM
COc1cc(-c2nc3ccccc3s2)cc(NC(C)=O)c1OCC(=O)NCC(=O)O | ACHE | enzyme activity, inhibitor, Ellman |  | > 298 µM
O=c1cc(CSc2ccc(N=Cc3ccc(F)cc3)cc2)occ1O | ACHE | enzyme activity, inhibitor, Ellman |  | 1.44 µM
COc1ccc(CCCCC(=O)C(F)(F)C(F)(F)F)cc1 | Phospholipase A2 group V (PLA2G5, Homo sapiens, UniProt P39877) | enzyme activity, inhibitor |  | 44.5 µM
O=C(O)C(F)(F)C(F)(F)C(F)(F)C(F)(F)C(F)(F)C(F)(F)C(F)(F)C(F)(F)C(F)(F)C(F)(F)C(F)(F)F | Sterol carrier protein 2 (Homo sapiens, UniProt P22307) | ligand displacement, fluorescence |  | 2.37 µM
CCc1ccccc1C=Nc1ccc(SCc2cc(=O)c(O)co2)cc1 | ACHE | enzyme activity, inhibitor, Ellman |  | 5.38 µM
O=C(O)C(F)(F)C(F)(F)C(F)(F)F | FABP4 | ligand displacement, fluorescence | pH 7.5 | 2840 µM
O=c1cc(CSc2ccc(N=Cc3ccc(C(F)(F)F)cc3)cc2)occ1O | ACHE | enzyme activity, inhibitor, Ellman |  | 13.3 µM
CC(=O)N(C)[C@H]1[C@H]([C@H](O)[C@H](O)CO)OC(C(=O)O)=C[C@@H]1O | Sialidase-2 | enzyme activity, inhibitor |  | > 500 µM
O=c1cc(-c2ccc(O)c(O)c2)oc2cc(O)cc(O)c12 | DPP4 | enzyme activity, inhibitor, fluorescence |  | 48 µM
CC(C)(C)NC(=O)N[C@H]1[C@H]([C@H](O)[C@H](O)CO)OC(C(=O)O)=C[C@@H]1O | Sialidase-2 | enzyme activity, inhibitor |  | > 500 µM
O=C(O)C(F)(F)C(F)(F)C(F)(F)C(F)(F)C(F)(F)C(F)(F)C(F)(F)F | FABP4 | ligand displacement, fluorescence | pH 7.5 | 4.67 µM
O=c1cc(CSc2ccc(N=Cc3ccccc3Cl)cc2)occ1O | ACHE | enzyme activity, inhibitor, Ellman |  | 2.33 µM
CCCCCc1cn([C@H]2[C@H]([C@H](O)[C@H](O)CO)OC(C(=O)O)=C[C@@H]2O)nn1 | Sialidase-2 | enzyme activity, inhibitor |  | > 500 µM
